Reference: ChEMBL document CHEMBL1150627, “Diterpenes from the roots of Euphorbia kansui and their in vitro effects on the cell division of Xenopus” (2002)
Active and inactive are the calls of the source. No cut-off for these calls is given here.

Species: Xenopus laevis
Assay: Induction of cleavage arrest in embryonic cells of Xenopus laevis stage 8 blastulae after 20 hrs by animal cap assay
Assay type: functional, cell-based
In short: (§1)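 Single inner-surface cells taken from animal caps of X. laevis stage 8 blastulae, freed in Ca/Mg-free medium (50 mM phosphate, 35 mM NaCl, 1 mM KCl, pH 7.0). Two or three cells per well in NAM/2 with 2 mg/mL γ-globulin, non-nutritive. Test concentrations 0.1, 0.5, 2, 10, 50 and 200 µg/mL. Cultured 20 h at 25 °C. Read-out: percentage of cells with cleavage arrest.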

SMILES	Activity
C=C1[C@H](OC(C)=O)[C@@H](OC(=O)c2ccccc2)[C@@H](OC(C)=O)C(C)(C)[C@H]2O[C@](O)([C@H](C)C2=O)[C@@]2(OC(C)=O)C[C@H](C)[C@H](OC(C)=O)[C@@H]2[C@H]1OC(C)=O	inactive
C=C1[C@H](OC(=O)c2ccccc2)[C@H]2[C@@H](OC(C)=O)[C@](C)(O)[C@H](OC(C)=O)[C@]2(O)C(=O)[C@@H](C)[C@H]2O[C@@H]2C(C)(C)C(=O)[C@H](O)[C@H]1OC(=O)c1ccccc1	inactive

Test system: not listed separately
Assay: Induction of cleavage arrest in embryonic cells of Xenopus laevis stage 8 blastulae at 0.5 ug/mL after 20 hrs by animal cap assay
Assay type: functional
In short: as §1

SMILES	Activity [%]
CCCCC/C=C\C=C\C(=O)O[C@H]1C(C)=C[C@]23C(=O)[C@@H](C=C(CO)[C@@H](OC(C)=O)[C@]12O)[C@H]1[C@@H](C[C@H]3C)C1(C)C	>75
CCCCC/C=C/C=C/C(=O)O[C@@H]1C(CO)=C[C@@H]2C(=O)[C@]3(C=C(C)[C@H](O)[C@@]13O)[C@H](C)C[C@@H]1[C@H]2C1(C)C	>75
CCCCC/C=C/C=C/C(=O)O[C@H]1C(C)=C[C@]23C(=O)[C@@H](C=C(CO)[C@@H](O)[C@]12O)[C@H]1[C@@H](C[C@H]3C)C1(C)C	>75
CCCCC/C=C\C=C\C(=O)OCC1=C[C@@H]2C(=O)[C@]3(C=C(C)[C@H](O)[C@@]3(O)[C@@H]1O)[C@H](C)C[C@@H]1[C@H]2C1(C)C	>75
CCCCC/C=C/C=C/C(=O)OCC1=C[C@@H]2C(=O)[C@]3(C=C(C)[C@H](O)[C@@]3(O)[C@@H]1O)[C@H](C)C[C@@H]1[C@H]2C1(C)C	>75
CCCCC/C=C\C=C\C(=O)O[C@H]1C(C)=C[C@]23C(=O)[C@@H](C=C(CO)[C@@H](O)[C@]12O)[C@H]1[C@@H](C[C@H]3C)C1(C)C	>75
CCCCC/C=C\C=C\C(=O)O[C@H]1C(C)=C[C@]23C(=O)[C@@H](C=C(COC(C)=O)[C@@H](O)[C@]12O)[C@H]1[C@@H](C[C@H]3C)C1(C)C	>75
CCCCC/C=C/C=C/C(=O)O[C@H]1C(C)=C[C@]23C(=O)[C@@H](C=C(COC(C)=O)[C@@H](O)[C@]12O)[C@H]1[C@@H](C[C@H]3C)C1(C)C	>75
CCCCCCCCCC(=O)OCC1=C[C@@H]2C(=O)[C@]3(C=C(C)[C@H](O)[C@@]3(O)[C@@H]1O)[C@H](C)C[C@@H]1[C@H]2C1(C)C	>75
